From BindingDB's records for doi:10.1016/j.ejmech.2016.07.006 (Csir-Indian Institute of Integrative Medicine, 2016)

Columns and labels:
[1] = biological target: T1, Phosphatidylinositol 4,5-bisphosphate 3-kinase catalytic subunit delta isoform (Homo sapiens, UniProt O00329); assay: Inhibition of PI3Kdelta (unknown origin) using diC8 PIP2 as substrate after 120 mins by ADP-glo assay
T1 sequence (O00329 whole entry): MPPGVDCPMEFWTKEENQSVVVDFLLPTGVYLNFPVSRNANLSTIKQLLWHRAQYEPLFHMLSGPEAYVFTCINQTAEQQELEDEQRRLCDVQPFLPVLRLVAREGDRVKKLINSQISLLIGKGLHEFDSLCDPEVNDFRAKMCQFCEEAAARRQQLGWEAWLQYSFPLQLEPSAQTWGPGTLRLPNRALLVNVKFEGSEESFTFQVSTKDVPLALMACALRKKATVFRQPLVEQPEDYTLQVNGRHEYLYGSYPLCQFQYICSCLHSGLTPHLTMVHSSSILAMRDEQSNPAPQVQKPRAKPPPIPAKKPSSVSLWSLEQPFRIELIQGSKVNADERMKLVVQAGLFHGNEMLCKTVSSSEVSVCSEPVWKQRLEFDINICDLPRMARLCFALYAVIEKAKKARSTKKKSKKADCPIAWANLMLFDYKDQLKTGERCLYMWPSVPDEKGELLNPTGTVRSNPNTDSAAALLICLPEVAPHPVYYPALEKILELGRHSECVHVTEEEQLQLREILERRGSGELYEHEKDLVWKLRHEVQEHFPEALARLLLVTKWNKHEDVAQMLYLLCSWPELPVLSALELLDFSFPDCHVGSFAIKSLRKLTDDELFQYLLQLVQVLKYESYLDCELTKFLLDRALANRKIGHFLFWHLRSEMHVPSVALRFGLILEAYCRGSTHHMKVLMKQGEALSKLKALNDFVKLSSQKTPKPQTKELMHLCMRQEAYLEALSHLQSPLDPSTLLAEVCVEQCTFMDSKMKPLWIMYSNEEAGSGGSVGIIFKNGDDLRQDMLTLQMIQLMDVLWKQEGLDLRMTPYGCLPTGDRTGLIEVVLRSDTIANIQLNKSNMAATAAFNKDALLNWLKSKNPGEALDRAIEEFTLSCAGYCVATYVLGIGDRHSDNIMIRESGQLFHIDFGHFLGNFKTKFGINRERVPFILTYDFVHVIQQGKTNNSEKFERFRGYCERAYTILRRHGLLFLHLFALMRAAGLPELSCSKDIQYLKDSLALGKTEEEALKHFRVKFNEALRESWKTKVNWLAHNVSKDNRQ
Procedure, shortened: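 Delta isoform reacted 120 min in glycine-NaOH pH 8.5 buffer (50 mM KCl, 2.5 mM MgCl2, 1 mM DTT, 0.05% CHAPS) with 0.01 mM ATP and 0.05 mM diC8 PIP2; ADP formed detected by ADP-Glo (40 min) plus detection buffer (40 min) luminescence. Dundee profiling centre.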

[2] = biological target: Phosphatidylinositol 4,5-bisphosphate 3-kinase catalytic subunit beta isoform (Homo sapiens, UniProt P42338); assay: Inhibition of PI3Kbeta (unknown origin) using diC8 PIP2 as substrate after 60 mins by ADP-glo assay
[3] = biological target: Phosphatidylinositol 4,5-bisphosphate 3-kinase catalytic subunit alpha isoform (Homo sapiens, UniProt P42336); assay: Inhibition of PI3Kalpha (unknown origin) using diC8 PIP2 as substrate after 80 mins by ADP-glo assay
Phosphatidylinositol 4,5-bisphosphate 3-kinase catalytic subunit alpha isoform, sequence (P42336 whole entry, canonical isoform): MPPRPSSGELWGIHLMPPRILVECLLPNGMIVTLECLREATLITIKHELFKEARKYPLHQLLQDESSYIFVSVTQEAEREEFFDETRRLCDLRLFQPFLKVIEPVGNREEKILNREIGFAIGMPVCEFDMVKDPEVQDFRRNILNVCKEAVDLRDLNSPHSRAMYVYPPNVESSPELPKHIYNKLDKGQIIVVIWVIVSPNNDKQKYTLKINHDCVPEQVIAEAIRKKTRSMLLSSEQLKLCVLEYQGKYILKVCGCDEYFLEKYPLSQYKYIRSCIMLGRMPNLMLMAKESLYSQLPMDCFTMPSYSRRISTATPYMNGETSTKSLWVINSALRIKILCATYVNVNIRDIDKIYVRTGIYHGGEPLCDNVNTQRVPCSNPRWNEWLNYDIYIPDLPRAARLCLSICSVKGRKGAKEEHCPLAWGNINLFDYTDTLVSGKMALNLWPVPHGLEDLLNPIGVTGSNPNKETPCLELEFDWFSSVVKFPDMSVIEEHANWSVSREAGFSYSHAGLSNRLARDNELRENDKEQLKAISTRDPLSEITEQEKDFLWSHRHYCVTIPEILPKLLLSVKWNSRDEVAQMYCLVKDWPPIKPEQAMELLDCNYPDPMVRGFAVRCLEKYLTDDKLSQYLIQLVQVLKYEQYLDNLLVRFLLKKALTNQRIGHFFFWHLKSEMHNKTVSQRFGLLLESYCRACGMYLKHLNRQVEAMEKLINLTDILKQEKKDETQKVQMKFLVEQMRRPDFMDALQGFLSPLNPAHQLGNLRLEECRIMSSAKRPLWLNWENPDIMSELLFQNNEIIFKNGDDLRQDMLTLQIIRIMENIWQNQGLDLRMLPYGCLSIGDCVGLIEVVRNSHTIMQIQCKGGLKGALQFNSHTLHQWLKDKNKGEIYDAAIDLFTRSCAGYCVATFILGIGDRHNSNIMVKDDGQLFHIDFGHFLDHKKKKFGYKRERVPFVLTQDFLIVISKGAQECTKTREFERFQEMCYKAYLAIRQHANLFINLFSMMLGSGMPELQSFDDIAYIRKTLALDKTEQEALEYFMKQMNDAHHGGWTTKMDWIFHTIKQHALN

Phosphatidylinositol 4,5-bisphosphate 3-kinase catalytic subunit beta isoform, sequence (P42338 whole entry, canonical isoform): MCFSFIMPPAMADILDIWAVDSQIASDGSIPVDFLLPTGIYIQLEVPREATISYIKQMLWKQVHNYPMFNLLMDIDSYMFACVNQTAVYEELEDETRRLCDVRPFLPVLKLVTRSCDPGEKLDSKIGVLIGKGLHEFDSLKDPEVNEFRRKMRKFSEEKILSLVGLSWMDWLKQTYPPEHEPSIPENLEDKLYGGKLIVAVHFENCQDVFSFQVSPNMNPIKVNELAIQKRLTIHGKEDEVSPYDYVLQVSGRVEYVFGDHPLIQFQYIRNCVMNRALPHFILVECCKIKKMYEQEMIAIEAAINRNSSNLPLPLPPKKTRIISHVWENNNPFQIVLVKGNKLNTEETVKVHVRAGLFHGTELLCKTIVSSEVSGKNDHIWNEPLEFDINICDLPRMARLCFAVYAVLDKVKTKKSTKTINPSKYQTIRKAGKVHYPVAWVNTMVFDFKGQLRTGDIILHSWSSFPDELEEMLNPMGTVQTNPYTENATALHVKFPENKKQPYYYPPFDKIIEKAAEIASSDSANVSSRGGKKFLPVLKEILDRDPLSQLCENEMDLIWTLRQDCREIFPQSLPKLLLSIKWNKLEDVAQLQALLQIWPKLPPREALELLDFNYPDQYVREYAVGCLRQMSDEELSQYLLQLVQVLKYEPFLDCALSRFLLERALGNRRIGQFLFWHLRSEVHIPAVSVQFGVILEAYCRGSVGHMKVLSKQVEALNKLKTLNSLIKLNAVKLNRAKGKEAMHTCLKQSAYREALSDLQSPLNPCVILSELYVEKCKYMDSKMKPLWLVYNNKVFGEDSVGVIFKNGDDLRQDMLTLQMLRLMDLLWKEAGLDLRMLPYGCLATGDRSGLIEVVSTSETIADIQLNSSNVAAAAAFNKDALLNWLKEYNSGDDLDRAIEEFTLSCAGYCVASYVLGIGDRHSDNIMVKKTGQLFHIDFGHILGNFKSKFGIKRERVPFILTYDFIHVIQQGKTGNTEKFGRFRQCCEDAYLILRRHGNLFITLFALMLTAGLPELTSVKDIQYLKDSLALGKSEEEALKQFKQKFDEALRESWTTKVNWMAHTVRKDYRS

Structure (SMILES) | IC50 [1] [µM] | IC50 [2] [µM] | IC50 [3] [µM]
N#CCc1ccc(Nc2ncnc3ccc(-c4ccncc4)cc23)cc1 | > 10 | > 10 | 
N#CCc1ccc(Nc2ncnc3ccc(-c4cncc5ccccc45)cc23)cc1 |  | > 20 | 
N#CCc1ccc(Nc2ncnc3ccc(-c4ccc5[nH]ccc5c4)cc23)cc1 | > 10 | > 10 | 
CC(=O)c1ccc(-c2ccc3ncnc(Nc4ccc(CC#N)cc4)c3c2)cc1 | > 10 | > 10 | 
N#CCc1ccc(Nc2ncnc3ccc(-c4cccc([N+](=O)[O-])c4)cc23)cc1 | > 10 | > 10 | 
C=Cc1ccc(-c2ccc3ncnc(Nc4ccc(CC#N)cc4)c3c2)cc1 | > 10 | > 10 | > 10
N#CCc1ccc(Nc2ncnc3ccc(-c4ccc5c(c4)OCCO5)cc23)cc1 | > 10 | > 10 | 
N#CCc1ccc(Nc2ncnc3ccc(-c4ccc5c(c4)OCO5)cc23)cc1 | > 10 | > 10 | 
